Measurements taken from article PMC6432629 (The Prostate, 2016).
Read-outs that look alike come from different tables or passages of the source. Numbered stars: 1 amine (or outer) side, 2 acyl side, 3 side chain; on linkers, the order of the positions; unused ones are H or OH. Square brackets hold non-standard residues; d marks the D form. Peptide text beside a SMILES is read from it. * marks the point of attachment. Emetine(N2') = CC[C@H]1CN2CCc3cc(OC)c(OC)cc3[C@@H]2C[C@@H]1C[C@@H]1c2cc(OC)c(OC)cc2CCN1*; PABC = O=C(OCc1ccc(N[*:1])cc1)[*:2]

Assays:
[1] = target: T1, FAP (Homo sapiens, UniProt Q12884); experiment: FAP-mediated hydrolysis of prodrugs ex vivo; type: in vitro ADME; settings: 37°C
T1 sequence (Q12884 27-760 limits assumed): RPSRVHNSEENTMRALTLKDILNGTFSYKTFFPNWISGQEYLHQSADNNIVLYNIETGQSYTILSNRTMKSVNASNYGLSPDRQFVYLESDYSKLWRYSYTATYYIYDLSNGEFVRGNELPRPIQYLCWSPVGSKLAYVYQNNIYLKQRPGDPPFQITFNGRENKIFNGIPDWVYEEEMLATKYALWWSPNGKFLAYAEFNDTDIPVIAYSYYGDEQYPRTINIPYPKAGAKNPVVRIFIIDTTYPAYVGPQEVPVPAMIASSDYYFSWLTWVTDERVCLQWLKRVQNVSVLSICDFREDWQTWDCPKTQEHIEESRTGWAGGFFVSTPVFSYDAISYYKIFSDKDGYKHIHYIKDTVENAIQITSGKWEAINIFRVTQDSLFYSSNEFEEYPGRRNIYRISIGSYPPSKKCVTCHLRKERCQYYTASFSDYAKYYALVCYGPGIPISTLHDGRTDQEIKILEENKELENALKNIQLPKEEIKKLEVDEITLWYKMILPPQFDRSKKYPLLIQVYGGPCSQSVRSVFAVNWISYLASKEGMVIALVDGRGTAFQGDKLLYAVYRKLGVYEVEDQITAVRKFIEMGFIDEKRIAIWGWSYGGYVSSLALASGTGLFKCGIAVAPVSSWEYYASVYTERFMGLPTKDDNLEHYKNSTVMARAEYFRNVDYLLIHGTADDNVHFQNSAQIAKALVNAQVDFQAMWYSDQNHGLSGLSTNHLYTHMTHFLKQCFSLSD

[2] = target: DPPIV (human recombinant CD26) (Homo sapiens, UniProt P27487); experiment: DPPIV-mediated hydrolysis of prodrugs ex vivo; type: in vitro ADME; settings: 10 at 500 μM (Fig. 3 legend: 200 μM), DPPIV 30 nM, 37°C, 2 hr
Sequence of DPPIV (human recombinant CD26) (P27487 whole entry): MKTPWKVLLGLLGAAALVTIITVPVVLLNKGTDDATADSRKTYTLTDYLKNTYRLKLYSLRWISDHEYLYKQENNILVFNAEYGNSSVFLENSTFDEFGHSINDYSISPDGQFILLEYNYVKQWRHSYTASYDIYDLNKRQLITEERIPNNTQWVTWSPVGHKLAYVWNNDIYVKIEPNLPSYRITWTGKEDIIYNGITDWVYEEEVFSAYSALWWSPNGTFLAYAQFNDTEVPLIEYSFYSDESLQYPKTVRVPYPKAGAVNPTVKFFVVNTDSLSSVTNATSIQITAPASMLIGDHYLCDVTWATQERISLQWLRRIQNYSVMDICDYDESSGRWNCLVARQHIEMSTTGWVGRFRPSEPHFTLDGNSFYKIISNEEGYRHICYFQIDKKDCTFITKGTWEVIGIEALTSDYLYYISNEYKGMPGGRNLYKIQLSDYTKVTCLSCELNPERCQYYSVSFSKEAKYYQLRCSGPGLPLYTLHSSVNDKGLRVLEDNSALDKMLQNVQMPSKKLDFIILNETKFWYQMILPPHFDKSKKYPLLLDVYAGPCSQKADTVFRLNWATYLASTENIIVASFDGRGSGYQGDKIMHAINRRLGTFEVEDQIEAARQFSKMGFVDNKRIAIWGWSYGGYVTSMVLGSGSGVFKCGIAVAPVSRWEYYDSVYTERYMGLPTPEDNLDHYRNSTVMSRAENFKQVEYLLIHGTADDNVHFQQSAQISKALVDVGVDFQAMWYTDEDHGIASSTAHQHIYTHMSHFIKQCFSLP

[3] = Hydrolysis of prodrugs in media with 10% FBS; type: in vitro ADME, bovine; settings: 37°C
[4] = Stability in serum free media; type: in vitro ADME; settings: 37°C, 72 hr incubation
[5] = tested on: PC3; experiment: MTT cell proliferation; settings: for cytotoxicity / IC50 compared with emetine, PC3 (in words): media with 10% FBS
[6] = tested on: LNCaP; experiment: MTT cell proliferation; settings: for cytotoxicity / IC50 compared with emetine, LNCaP (in words): media with 10% FBS
[7] = tested on: MCF-7; experiment: MTT cell proliferation; settings: for cytotoxicity / IC50 compared with emetine, MCF-7 (in words): media with 10% FBS; for IC50: read-out: IC50 (nM) MCF-7
[8] = tested on: PrEC cells; experiment: Cytotoxicity in normal prostatic epithelial cells in serum free media; settings: for cytotoxicity to PrEC at 100 nM and 1,000 nM (in words): keratinocyte serum free media, no FAP or DPPIV; for IC50: read-out: calculated IC50 in the PrEC cell lines
[9] = tested on: MDA-MB-231; experiment: MTT cell proliferation; type: cell-based, human; settings: 3-day exposure, media with 10% FBS
[10] = tested on: FAP and DPPIV; experiment: Tandem hydrolysis by mixture of purified FAP and DPPIV; type: in vitro ADME; settings: FAP 300 nM + DPPIV 30 nM, 37°C, HPLC and MS
In short: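 FAP expressed in Schneider S2 cells (induced with 500 μM CuSO4) and purified from supernatant on Ni-NTA; DPPIV is human recombinant from sf9 cells. Enzymes (FAP 300 nM, DPPIV 30 nM) in 100 mM Tris, 100 mM NaCl, pH 7.8. Substrate from 10 mM DMSO stock, 250 μM final, 2.5% DMSO. Shaken at 37°C for 24 hr; time-point aliquots quenched in cold acetonitrile, then HPLC and MS.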

[11] = Stability of prodrug 11 in human plasma; type: in vitro ADME; settings: human plasma (EDTA), 400 μM, 37°C, 24 hr, methanol precipitation, HPLC and MS
In short: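 Compound from 10 mM DMSO stock was added to EDTA-anticoagulated human plasma, with a PBS control at the same concentration. Incubated at 37°C for 24 hr. At time points, 100 μl aliquots received 200 μl cold methanol, sat on ice 10 min, and were centrifuged at 13,000 rpm for 6 min. Supernatant analysed by HPLC and mass spectrometry.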

[12] = tested on: NCI 60 cancer cell screen; settings: read-out: GI50 in NCI 60 cancer cell screen; no reference given; cited from earlier work

Q: What does the source list for CC[C@H]1CN2CCc3cc(OC)c(OC)cc3[C@@H]2C[C@@H]1C[C@@H]1c2cc(OC)c(OC)cc2CCN1C(=O)OCc1ccc(NC(=O)[C@@H]2CCCN2C(=O)[C@H](C)N)cc1 [Compound 10, Ala-Pro-PABC-Emetine]?
A: % conversion to emetine by FAP, 24 hr ([1]; purified recombinant FAP 300 nM, 24 hr): 36%; % conversion to emetine by purified DPPIV, 2 hr [2]: 88%; % conversion to emetine in 10% FBS, 2 hr ([3]; 10% FBS media, 2 hr): 10%; % emetine released, 10% FBS ([3]; RPMI media with 10% FBS, 500 μM compound, 1% DMSO, 24 hr, HPLC and MS): 78%; stability in serum free media [4]: completely stable; cytotoxicity / IC50 compared with emetine, PC3 (in words) ([5]; 3-day exposure): cytotoxicity comparable to that of emetine; IC50 ([5]; read-out: IC50 (nM) PC3, Table II, 3-day exposure, media containing 10% FBS, MTT): 37.2 ± 1.6 nM; cytotoxicity / IC50 compared with emetine, LNCaP (in words) ([6]; 3-day exposure): cytotoxicity comparable to that of emetine; IC50 ([6]; read-out: IC50 (nM) LNCaP, Table II, 3-day exposure, media containing 10% FBS, MTT): 38.2 ± 1 nM; cytotoxicity / IC50 compared with emetine, MCF-7 (in words) ([7]; 3-day exposure): cytotoxicity comparable to that of emetine; IC50 ([7]; Table II, 3-day exposure, media containing 10% FBS, MTT): 38.4 ± 1.2 nM; cytotoxicity to PrEC (in words) ([8]; 100 nM, 1-3 days exposure, serum free media lacking FAP and DPPIV): no observable cytotoxicity

Q: What does the source list for CC[C@H]1CN2CCc3cc(OC)c(OC)cc3[C@@H]2C[C@@H]1C[C@@H]1c2cc(OC)c(OC)cc2CCN1C(=O)OCc1ccc(NC(=O)[C@@H]2CCCN2C(=O)[C@H](C)NC(=O)[C@@H]2CCCN2C(=O)CNC(=O)[C@H](C)NC(=O)[C@@H]2CCCN2C(=O)CNC(=O)[C@H](CO)NC(=O)[C@H](C)NC(C)=O)cc1 [Compound 11] (Ac-ASGPAGPAP[PABC]-{Emetine(N2')})?
A: IC50 compared with emetine, MDA-MB-231 (in words) [9]: identical to that for emetine; cleavage by recombinant purified FAP (in words) ([1]; purified FAP 300 nM, up to 24 hr): progressively cleaved to the intermediate (precursor) 10; % emetine formed from 11, 2 hr ([10]; 2 hr): 22%; % precursor 10 formed from 11, 2 hr ([10]; 2 hr): 56%; % emetine formed from 11, 4 hr ([10]; 4 hr): 36%; % precursor 10 formed from 11, 4 hr ([10]; 4 hr): 58%; % precursor 10 in solution, 24 hr ([10]; 24 hr): 25%; precursor 10 or emetine detected after incubation in human plasma [11]: No detectable amount; cytotoxicity / IC50 compared with emetine, PC3 (in words) ([5]; 3-day exposure): identical to that for emetine; cytotoxicity / IC50 compared with emetine, LNCaP (in words) ([6]; 3-day exposure): identical to that for emetine; cytotoxicity / IC50 compared with emetine, MCF-7 (in words) ([7]; 3-day exposure): identical to that for emetine; cytotoxicity to PrEC at 100 nM and 1,000 nM (in words) ([8]; 3-day exposure): not cytotoxic; IC50 ([8]; 3-day exposure, expanded dose range, serum free media, absence of FAP and DPPIV): 7730 nM; fold less cytotoxic than emetine in PrEC ([8]; serum free media, absence of FAP and DPPIV): more than 200 fold

Q: With CC[C@H]1CN2CCc3cc(OC)c(OC)cc3[C@@H]2C[C@@H]1C[C@H]1NCCc2cc(OC)c(OC)cc21 [Emetine, emetine] as the compound, how does the GI50 [12] read?
A: The GI50 was 27 nM.

Q: What about the IC50 ([5]; Homo sapiens, PC-3, 120 h, read-out: PC3 [IC50 (nM)]) of the same compound?
A: Its IC50 is 29.4 ± 3.2 nM.

Q: And the IC50 ([6]; Homo sapiens, LNCaP, 120 h, read-out: LNCaP [IC50 (nM)])?
A: The IC50 was 31.6 ± 2.4 nM.

Q: What about the IC50 ([7]; Homo sapiens, MCF7, 72 h) of the same compound?
A: The IC50 was 35.8 ± 1.6 nM.

Q: What about the “percentage of viable cells relative to control, day 1” value ([8]; 100 nM, PrEC in serum free media lacking FAP and DPPIV, day 1) of the same compound?
A: Its value is 80%.

Q: What about the “percentage of viable cells relative to control, day 2” value ([8]; 100 nM, PrEC in serum free media lacking FAP and DPPIV, day 2) of the same compound?
A: The value was 50%.

Q: And the “percentage of viable cells relative to control, day 3” value ([8]; 100 nM, PrEC in serum free media lacking FAP and DPPIV, day 3)?
A: Its value is 10%.

Q: What about the “cytotoxicity to PrEC at 100 nM and 1,000 nM (in words)” value ([8]; 3-day exposure) of the same compound?
A: The value was “highly cytotoxic”.

Q: And the IC50 ([8]; Homo sapiens, PrEC, 72 h)?
A: Its IC50 is 35.7 nM.
